What all share (parameters): scale not given: the % may be the effect or the level left
Assay [1] concerns Platelet. Nature of the assay: Inhibition of platelet activating factor-induced platelet aggregation in rabbit platelets at 50 ug/mL treated […] before […] challenge relative to control. In kind it is functional, Oryctolagus cuniculus. Summed up:
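PAF-induced aggregation of rabbit platelets was run after 3 min preincubation at 37 °C with compound at graded levels or 0.5% DMSO control. PAF is given as 2 ng/mL in the footnote and 2 nM in the column header. Output is % aggregation with n per point.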

Assay [2] has as its system Platelet. Put plainly: Inhibition of thrombin-induced platelet aggregation in rabbit platelets at 50 ug/mL treated 30 mins before thrombin challenge relative to control. It counts as functional, Oryctolagus cuniculus.
Assay [3] relates to Platelet. Put plainly: Inhibition of arachidonic acid-induced platelet aggregation in rabbit platelets at 50 ug/mL treated 30 mins before […] challenge relative to control. It counts as functional, Oryctolagus cuniculus.
Assay [4] relates to Platelet. Nature of the assay: Inhibition of collagen-induced platelet aggregation in rabbit platelets at 50 ug/mL treated 30 mins before […] challenge relative to control. It counts as functional, Oryctolagus cuniculus.
Assay [5] relates to Platelet. Nature of the assay: Inhibition of platelet activating factor-induced platelet aggregation in rabbit platelets at 100 ug/mL treated […] before […] challenge relative to control. It counts as functional, Oryctolagus cuniculus. An outline of the steps:
(§1)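 Rabbit platelets were preincubated at 37 °C for 3 min with compound at 100 μg/mL, or with 0.5% DMSO as the control, before the inducer was added. Inducers were thrombin 0.1 U/mL, arachidonic acid 100 μM, collagen 10 μg/mL, or PAF. The read-out was % aggregation, with 3–6 replicates.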

For assay [6], the system named is Platelet. Put plainly: Inhibition of collagen-induced platelet aggregation in rabbit platelets at 100 ug/mL treated […] before […] challenge relative to control. It counts as functional, Oryctolagus cuniculus. Summed up:
as §1

Assay [7] concerns Platelet. Nature of the assay: Inhibition of arachidonic acid-induced platelet aggregation in rabbit platelets at 100 ug/mL treated […] before […] challenge relative to control. In kind it is functional, Oryctolagus cuniculus. An outline of the steps:
as §1

In assay [8] the test system is Platelet. Put plainly: Inhibition of arachidonic acid-induced platelet aggregation in rabbit platelets at 10 ug/mL treated 3 mins before arachidonic acid challenge relative to control.
Assay [9] has as its system Platelet. Nature of the assay: Inhibition of arachidonic acid-induced platelet aggregation in rabbit platelets at 20 ug/mL treated 30 mins before […] challenge relative to control. In kind it is functional, Oryctolagus cuniculus.
Assay [10] relates to Platelet. Put plainly: Inhibition of thrombin-induced platelet aggregation in rabbit platelets at 100 ug/mL treated […] before thrombin challenge relative to control. In kind it is functional, Oryctolagus cuniculus. An outline of the steps:
as §1

The test system of assay [11] is Platelet. Nature of the assay: Inhibition of arachidonic acid-induced platelet aggregation in rabbit platelets at 5 ug/mL treated 3 mins before arachidonic acid challenge relative to control.
The subject of assay [12] is Platelet. Nature of the assay: Inhibition of platelet activating factor-induced platelet aggregation in rabbit platelets at 5 ug/mL treated 3 mins before platelet activating factor challenge relative to control.
Assay [13] relates to Platelet. Nature of the assay: Inhibition of platelet activating factor-induced platelet aggregation in rabbit platelets at 20 ug/mL treated 3 mins before platelet activating factor challenge relative to control.
In assay [14] the test system is Platelet. Put plainly: Inhibition of platelet activating factor-induced platelet aggregation in rabbit platelets at 10 ug/mL treated 3 mins before platelet activating factor challenge relative to control.
Assay [15] deals with Platelet. Nature of the assay: Inhibition of arachidonic acid-induced platelet aggregation in rabbit platelets at 50 ug/mL treated 3 min before arachidonic acid challenge relative to control.

Take `COc1cc2ccnc3c2c(c1OC)-c1ccccc1C3=O` [LYSICAMINE]: the Activity came to 83.7% in the assay with Platelet [1], 88.9% in the assay on Platelet [2], 16.3% with Platelet [3] and 55.2% in the assay with Platelet [4].
Turning to `COc1cc2c(cc1OC)-c1c(OC)c(OC)c(OC)c3ccnc(c13)C2=O` [OXOPURPUREINE], the Activity is given as 87.2% in the assay with Platelet [5], 53.5% in the assay with Platelet [6] and 43.7% in the assay on Platelet [7].
Regarding `COc1cc2c3c(cc4ccccc4c3c1O)N(C)CC2` [DEHYDROLIRINIDINE], the Activity with Platelet [8] is on record as 82.8%; in the assay with Platelet [9] it was 77.6%; with Platelet [5] it was 51.7%; with Platelet [10] it was 86.3%; in the assay with Platelet [3] it was 23.8%; with Platelet [6], 0%. In the assay on Platelet [7], the Activity amounted to 0%.
For `CNCCc1c(OC)c(OC)c(OC)c2c1ccc1cc(OC)c(OC)cc12` [THALICPUREINE], the Activity is on record as 3.9% in the assay on Platelet [1]; 74.2% in the assay on Platelet [8]; 41.9% with Platelet [9]; 83.7% in the assay with Platelet [11]; 82.4% in the assay with Platelet [12]; 55.5% with Platelet [13]. Further, the Activity in the assay with Platelet [5] came out at 0%; in the assay with Platelet [10] it was 33.6%; in the assay with Platelet [3], 0%; with Platelet [14] it was 78.8%; with Platelet [6], 0%; with Platelet [7] it was 0%.
Consider `COc1cc2c(cc1OC)-c1c(OC)c(OC)c(O)c3c1[C@@H](C2)N(C)CC3` [THALBAICALIDINE], for which the Activity in the assay with Platelet [9] was 82.2%; with Platelet [5], 73.6%; with Platelet [10], 86.3%; with Platelet [3] it was 72.2%; in the assay on Platelet [6] it was 0%; in the assay with Platelet [7], 4.2%.
Turning to `COc1cc2c(cc1OC)-c1c(OC)c(O)cc3c1[C@H](C2)N(C)CC3` [PREDICENTRINE], the Activity in the assay with Platelet [9] came to 83.2%; with Platelet [5], 74%; in the assay with Platelet [10], 88.9%; in the assay with Platelet [3], 62%; in the assay with Platelet [6] it was 0%; in the assay on Platelet [7], 0%.
With `COc1cc2c(O)c3c4c(cc(OC)c(OC)c4c2cc1OC)CCN3C`, the Activity in the assay on Platelet [1] turned out to be 0%; in the assay on Platelet [12], 77.9%; in the assay with Platelet [13], 25.2%; in the assay with Platelet [5] it was 0%; in the assay with Platelet [10] it was 78.8%; in the assay on Platelet [14], 64.9%. Further, the Activity is recorded as 12.7% in the assay on Platelet [6] and 21.8% in the assay with Platelet [7].
On to `COc1cc2c(cc1OC)-c1c(OC)c(OC)cc3ccnc(c13)C2=O` [OXOGLAUCINE], for which the Activity stood at 84.4% in the assay on Platelet [1], 87% in the assay with Platelet [2], 55.8% in the assay on Platelet [15] and 74.4% in the assay on Platelet [4].

The values above are taken from ChEMBL document CHEMBL1151319, “Antiplatelet aggregation constituents from Annona purpurea” (1998).
